Screens deposited in PubChem BioAssay by several laboratories.
UPR XBP1 act: activators of adaptive XBP1 UPR arm, primary screen, cell-based, CHO-XBP1 luciferase reporter, luminescence, uHTS | IRE1-XBP1 UPR activation; percent of tunicamycin response, DMSO as zero | activation, % at 20 µM | 330,000 compounds, 0.33% hits | AID 463104, 2010;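 active = versus positive control, 20 µM dose yields 30% or more activation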;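 note: 100% = tunicamycin at 10 µg/mL and 0% = DMSO only wells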
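Material: CHO-XBP1 cells stably carrying IRE1-XBP1-driven luciferase reporter | Medium: F12 with 10% serum | Compound dosing: 20 µM single concentration, DMSO 1% | Incubation: Overnight seeding at 37 °C, 6 h compound treatment at 37 °C | Detection: Steady-Glo luminescence read | Read-out basis: % activation of reporter signal versus tunicamycin and DMSO controls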
NS3 helicase inh: inhibitors of HCV NS3 helicase, primary screen, biochemical, Cy5 molecular beacon fluorescence; Hepatitis C virus NS3 helicase; NS3 helicase DNA unwinding; inhibition, % at 10.9 µM; 290,000 compounds, 0.56% hits; AID 1800, 2009;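 active = inhibition above the mean of all tested compounds plus 3 SD, set per campaign, cut at about 35% in these data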;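 note: 0% = DMSO wells and 100% = thioflavine S control wells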
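Measured by: Cy5 fluorescence, 0 and 60 min reads / Assay system: NS3 helicase fragment of HCV / Control set: low DMSO, high thioflavine S at 110 µM / Times: 1 h reaction at 25 °C, ATP-initiated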
CHOP inh: inhibitors of CHOP promoter induction, primary screen, cell-based, unfolded protein response, luciferase reporter | CHO-K1 CHOP-promoter luciferase, tunicamycin-induced, 15-18 h | inhibition, % at 10 µM | 220,000 compounds, 3.8% hits;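 active = compounds that reduced the stress-induced luciferase reporter signal by more than about 70% of percent inhibition, limit read from the data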;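 note: 0% = tunicamycin plus vehicle and 100% = wells without tunicamycin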
M18AAP inhibitor: PfM18AAP inhibitors, malaria aminopeptidase, primary screen, biochemical, QFRET, recombinant enzyme; M18 aspartyl aminopeptidase (Plasmodium falciparum 3D7); H-Glu-NHMec fluorogenic cleavage; inhibition, % at 7.35 µM; 290,000 compounds, 1.2% hits; AID 1822, 2009;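 active = inhibition above the campaign mean inhibition over all tested compounds plus 3 SD, cut at about 28% in these data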;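 note: 0% = plate median of test compound wells and 100% = 2 mM ZnCl2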
p97 inhibitor: inhibitors of human p97 ATPase, primary screen, biochemical | AID 1481, 2009 | 220,000 compounds, 0.42% hits | recombinant p97 ATPase, Kinase-Glo ATP luminescence, 3 h | inhibition, % at 8 µM; in the data active = inhibition above about 15%;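 note: 0% = DMSO vehicle and 100% = wells lacking enzyme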
Target sequence (P55072 whole entry, looked up): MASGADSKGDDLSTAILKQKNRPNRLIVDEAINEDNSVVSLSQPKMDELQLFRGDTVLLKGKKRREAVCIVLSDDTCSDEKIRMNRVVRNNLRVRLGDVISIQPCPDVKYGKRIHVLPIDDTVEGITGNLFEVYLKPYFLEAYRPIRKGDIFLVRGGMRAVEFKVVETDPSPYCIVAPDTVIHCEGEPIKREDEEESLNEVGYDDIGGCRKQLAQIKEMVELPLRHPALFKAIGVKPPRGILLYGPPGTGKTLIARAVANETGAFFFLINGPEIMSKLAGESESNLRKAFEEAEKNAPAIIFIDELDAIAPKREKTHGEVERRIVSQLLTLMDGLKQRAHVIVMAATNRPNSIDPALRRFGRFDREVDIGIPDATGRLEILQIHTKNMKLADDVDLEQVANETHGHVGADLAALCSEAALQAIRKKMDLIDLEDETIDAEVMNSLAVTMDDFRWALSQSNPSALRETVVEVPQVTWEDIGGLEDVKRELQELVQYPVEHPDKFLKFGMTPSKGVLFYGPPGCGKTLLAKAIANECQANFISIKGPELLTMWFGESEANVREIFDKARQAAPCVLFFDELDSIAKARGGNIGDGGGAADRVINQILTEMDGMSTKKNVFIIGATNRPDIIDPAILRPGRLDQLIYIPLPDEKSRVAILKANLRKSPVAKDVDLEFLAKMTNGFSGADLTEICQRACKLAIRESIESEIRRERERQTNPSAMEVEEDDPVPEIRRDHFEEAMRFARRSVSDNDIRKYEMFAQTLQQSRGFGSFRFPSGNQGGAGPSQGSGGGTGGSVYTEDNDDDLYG
CHOP UPR activ: activators of apoptotic CHOP UPR arm, primary screen, cell-based, CHO-CHOP luciferase reporter, luminescence, uHTS. UPR activation; percent of tunicamycin response over DMSO baseline. activation, % at 10 µM. 330,000 compounds, 0.34% hits. AID 449763, 2010;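 active = at 10 µM dose, activation of 40% or more, normalized to positive control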;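 note: 100% = tunicamycin at 10 µg/mL and 0% = DMSO alone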
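Material: CHO-CHOP cells, stable luciferase reporter of PERK-eIF2a-CHOP signalling; quantity: 500 reporter cells seeded per well; buffer or medium: F12 medium containing 10% fetal bovine serum; compound: one dose, 10 µM in 0.5% DMSO; incubation: 6 h compound treatment, 37 °C; measured by: Steady-Glo luciferase luminescence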
CHOP confirm: retest of CHOP induction inhibitors, confirmation, cell-based | shares compounds with CHOP inh | CHO-CHOP promoter luciferase reporter, tunicamycin-induced, luminescence | inhibition, % at 10 µM | 2,100 compounds, 45% hits | AID 504437, 2011;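 active = mean of three repeat readings of reporter signal inhibition above a set limit, cut at about 70% in these data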;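 note: 0% = tunicamycin plus vehicle and 100% = wells lacking tunicamycin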
An asterisk follows results filed as active; . = no result given. An excerpt weighted towards active compounds, which were near 4.5% of everything screened.

SMILES | UPR XBP1 act | NS3 helicase inh | CHOP inh | M18AAP inhibitor | p97 inhibitor | CHOP UPR activ | CHOP confirm
COc1ccccc1NS(=O)(=O)c1cc([N+](=O)[O-])ccc1N/N=C/c1c[nH]c2ccccc12 | 7 | -2 | 98* | 5 | 0 | -1 | 52
Cc1ccccc1CNC(=O)c1ccccc1SCC(=O)NCc1ccco1 | -3 | . | . | . | . | 1 | .
COc1ccc(-c2csc(NC(=O)CSc3nnnn3C)n2)cc1OC | 1 | . | . | . | . | 4 | .
CC1=CC(=O)C=C(C)C1=NOC(=O)/C=C\c1ccccc1 | 1 | -5 | 101* | 14 | 6 | 36 | -90
CCSc1nnc(NC(=O)C2CC2c2ccccc2)s1 (centres undefined) | -1 | 1 | 102* | 1 | 3 | 3 | -64
Cc1cc(Nc2ccc(Cl)cc2)nc(NCc2ccccc2)n1 | 13 | -68 | 107* | -11 | 3 | 4 | 81*
CC(C)c1ccc(NC(=O)CSc2nc(-c3ccccc3F)nc3nc[nH]c23)cc1 | 6 | -7 | 100* | -5 | 6 | 0 | 94*
O=C(Nc1cc([N+](=O)[O-])ccc1F)c1ccc2ccccc2c1 | 4 | -9 | . | -8 | . | 0 | .
CC(C)CCNc1nc(-c2ccco2)c2c(c1C#N)CCCC2 | -3 | 18 | 29 | -4 | -1 | -2 | .
Nc1c(C(=O)CSc2ncccn2)c(=O)[nH]c(=O)n1C1CC1 | -3 | . | . | . | . | -1 | .
COc1ccc(Nc2nnc(Cc3ccncc3)c3ccccc23)c(OC)c1 | -1 | 5 | . | 9 | . | 0 | .
COc1cc(/C=C2/C(=O)c3cccc([N+](=O)[O-])c3C2=O)c(Br)cc1O | . | 20 | 107* | 30* | 10 | . | 4
CCOC(=O)c1sc(-c2ccccc2)cc1N | 2 | 2 | 60 | 0 | -5 | 4 | .
COc1cccc(/C=N/Nc2ccc(S(=O)(=O)O)cc2)c1O | -1 | 4 | 1 | -5 | -2 | -1 | .
CCc1cc(C(=O)N2CCCc3ccccc32)sc1C | -1 | -1 | . | 0 | . | -1 | .
COC(=O)c1c(C)[nH]c(C(=O)/C=C/c2ccc(C)cc2)c1C | -4 | 2 | 7 | 0 | 0 | 0 | .
CSc1ccc(/C=N/n2c(Cc3ccc(Br)cc3)n[nH]c2=S)cc1 | -3 | -1 | 101* | 12 | 4 | 2 | 30
O=C(Nc1ccc([N+](=O)[O-])cc1)Nc1ccc(OC(F)F)c(Cl)c1 | . | 9 | 106* | -1 | 0 | . | 125*
CSc1cccc(NC(=O)CNC(=O)c2ccc3c(c2)OCO3)c1 | -1 | . | . | . | . | 1 | .
CCCNC(=O)COC(=O)c1ccccc1C(=O)c1ccc(Cl)c([N+](=O)[O-])c1 | -4 | -12 | 102* | 4 | 5 | 25 | -19
CC(=O)NC1=NC(=O)/C(=C/c2cc(C)n(-c3ccc(NC(C)=O)cc3)c2C)S1 | 2 | 19 | -20 | 6 | -1 | 1 | .
Cc1cc2c(cc1C)CSC(c1ccccc1OC(=O)C(C)(C)C)SC2 | -2 | -10 | -19 | -1 | -4 | 1 | .
O=C1c2ccccc2C(=O)c2c1oc(C(F)(F)F)c2C(=O)c1ccccc1 | -6 | -2 | 107* | -3 | -1 | -2 | 121*
COc1ccc(OC)c(NC(=O)c2cc(-c3cc(Cl)ccc3O)n[nH]2)c1 | 13 | -4 | 103* | 3 | 4 | 4 | 35
CCC(C)[C@@H](NC(=O)OC(C)(C)C)c1nnc(S(=O)(=O)Cc2cccc(C)c2)o1 (some centres undefined) | . | -7 | 106* | -74 | 0 | . | 107*
SMILES | UPR XBP1 act | NS3 helicase inh | CHOP inh | M18AAP inhibitor | p97 inhibitor | CHOP UPR activ | CHOP confirm
Cc1cc(C)nc(Nc2nc3ccccc3[nH]2)n1 | 0 | 1 | -14 | -9 | -3 | 4 | .
CN(C)S(=O)(=O)N(CC(=O)Nc1ccc(S(=O)(=O)N2CCCC2)cc1)c1ccccc1 | -1 | -5 | . | -2 | . | 3 | .
CC(C)Oc1ccc(C(=O)Nc2ccc(NC(=O)c3ccco3)c(Cl)c2)cc1 | 1 | 7 | 9 | -1 | 0 | 1 | .
CN(CC(=O)Nc1ccccc1Br)C(=O)CNC(=O)c1ccco1 | -1 | . | . | . | . | 3 | .
OCCNc1nc(-c2ccccc2)c2cc(Cl)ccc2n1 | 2 | 0 | 10 | 11 | 0 | 1 | .
CCOC(=O)C(C(=O)OCC)C(C(=O)OCC)N1CCOCC1 (centres undefined) | -11 | 5 | 102* | 1 | 5 | -11 | -94
CCN(CCO)c1ncnc2c1sc1nc(C(C)C)c3c(c12)CC(C)(C)OC3 | 13 | -1 | 99* | 3 | 0 | 0 | 103*
CNc1nc(-c2ccccc2)[n+](-c2ccc(C)cc2)s1 | . | -3 | 97* | -4 | 6 | . | 10
c1ccc(CCOn2ccnc2)cc1 | -7 | 11 | . | -5 | . | 3 | .
CCSCCc1nnc(NC(=O)Nc2cccc(C(F)(F)F)c2)s1 | 11 | 1 | 96* | -11 | -6 | 7 | 99*
Cc1ccc(S(=O)(=O)/N=C2/C=C(Sc3ncn[nH]3)C(=O)c3ccccc32)c(C)c1 | . | 33 | 109* | 38* | 8 | . | -8
O=c1nc(SCc2ccccc2Cl)nc(-c2ccc(Cl)cc2)[nH]1 | -1 | 8 | 44 | 1 | 3 | -2 | .
Cc1ccc(Cl)cc1NC(=O)COC(=O)CC1CC2CCC1C2 (centres undefined) | -1 | -3 | 100* | -2 | -2 | -1 | 68
Cc1cc(C(C)(C)C)oc1C(=O)N1CCN(C(=O)c2oc(C(C)(C)C)cc2C)CC1 | . | 2 | 105* | 8 | 9 | . | 115*
Cc1ccc(N2C(=O)N(CC(=O)NCc3ccccc3Cl)C(=O)C2C)cc1 (centres undefined) | -2 | 1 | 21 | 3 | 2 | -1 | .
Cc1ccc(NC(=O)c2cc(N3C(=O)C=CC3=O)ccc2N2CCOCC2)cc1Cl | . | 4 | 100* | 3 | 6 | . | -19
